Her2 expr inh: lowers expression of human Her2 kinase; HER2 level % of control, % at 10 µM; SKBR-3 HER2 protein level, AlphaScreen, 18-24 h; stronger effect = lower value; 65,000 compounds, 0.69% hits; P04626; AID 645;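 active means HER2 level under 5% of the carrier-only control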
Target sequence (P04626 whole entry, looked up): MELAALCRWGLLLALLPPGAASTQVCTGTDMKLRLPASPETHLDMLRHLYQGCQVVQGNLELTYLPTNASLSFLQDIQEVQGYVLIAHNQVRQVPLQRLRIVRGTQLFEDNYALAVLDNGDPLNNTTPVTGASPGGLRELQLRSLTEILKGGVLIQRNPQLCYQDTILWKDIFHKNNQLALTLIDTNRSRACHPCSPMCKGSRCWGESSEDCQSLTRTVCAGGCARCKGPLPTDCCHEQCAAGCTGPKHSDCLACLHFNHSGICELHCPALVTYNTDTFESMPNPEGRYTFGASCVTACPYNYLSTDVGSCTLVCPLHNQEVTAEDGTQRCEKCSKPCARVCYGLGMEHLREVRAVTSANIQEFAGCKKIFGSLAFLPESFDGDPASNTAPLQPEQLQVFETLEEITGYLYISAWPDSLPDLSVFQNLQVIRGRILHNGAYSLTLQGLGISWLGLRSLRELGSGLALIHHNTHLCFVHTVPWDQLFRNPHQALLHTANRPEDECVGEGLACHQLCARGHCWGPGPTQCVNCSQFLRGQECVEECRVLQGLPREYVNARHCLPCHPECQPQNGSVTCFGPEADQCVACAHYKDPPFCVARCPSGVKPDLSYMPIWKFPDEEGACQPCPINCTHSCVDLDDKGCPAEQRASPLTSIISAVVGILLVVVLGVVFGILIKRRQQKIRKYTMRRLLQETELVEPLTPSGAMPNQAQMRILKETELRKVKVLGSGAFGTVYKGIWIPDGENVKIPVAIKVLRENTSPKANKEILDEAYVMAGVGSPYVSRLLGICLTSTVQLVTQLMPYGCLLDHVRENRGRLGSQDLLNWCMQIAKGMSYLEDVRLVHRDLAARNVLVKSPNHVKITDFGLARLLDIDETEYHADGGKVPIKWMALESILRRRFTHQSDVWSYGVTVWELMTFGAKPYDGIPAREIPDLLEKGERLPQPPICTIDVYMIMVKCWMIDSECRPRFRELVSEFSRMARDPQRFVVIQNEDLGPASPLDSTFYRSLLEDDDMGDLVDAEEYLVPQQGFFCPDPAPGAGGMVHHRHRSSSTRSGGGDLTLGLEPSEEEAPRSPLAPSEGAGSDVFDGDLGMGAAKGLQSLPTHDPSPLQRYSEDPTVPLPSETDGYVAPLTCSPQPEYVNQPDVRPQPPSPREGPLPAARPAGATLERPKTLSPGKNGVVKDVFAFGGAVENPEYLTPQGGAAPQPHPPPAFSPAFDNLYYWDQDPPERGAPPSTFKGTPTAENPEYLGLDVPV
M1 ag: agonists of M1 muscarinic receptor; 64,000 compounds, 3% hits; B-score at 10 µM; CHO-M1 cells, Fluo-4 calcium fluorescence, agonist mode; stronger effect = higher value;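 active means fluorescence rise, raw or as B-score row- and column-corrected plate score, outside the 99.7% band of its plate's samples, either direction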
DUSP1 inh: blocks human MKP-1 phosphatase activity | recombinant MKP-1, OMFP hydrolysis fluorescence | inhibition, %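 (compounds tested at a single concentration somewhere between 10 and 100 µM)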 | 65,000 compounds, 0.15% hits | AID 374;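 active means inhibition above about 50%, limit read from the data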
M1 antagonist: M1 muscarinic receptor (rat) antagonism | B-score at 10 µM | 64,000 compounds, 3.4% hits | CHO-M1 cells, Fluo-4 calcium, ACh EC80 antagonist mode; stronger effect = lower value | P08482;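 active means calcium fluorescence response, raw or row-and-column corrected B-score, differing from the plate sample mean either way at a set confidence level, mostly lower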
HEK293 NFkB inh: inhibitors of the PMA/ionomycin-induced NF-kB reporter in HEK293 cells. AID 465. 62,000 compounds, 0.21% hits. inhibition, % at 3 µM. HEK-293 NF-kB luciferase reporter, luminescence;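 active means inhibition above the mean of all tested compounds plus 3 SD, cut at about 40% in these data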
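System: NF-kB luciferase reporter HEK-293 cells | Replication: Single test | Control set: DMSO vs reference inhibitor | Evaluation: % inhibition | Schedule: 1 h pretreatment, 16 h stimulation, 37 °C | Probe or stimulus: PMA with ionomycin | Compound dosing: One dose, 3 µM | Detection: Luciferase luminescence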
Cdc25B block: human M-phase inducer phosphatase 2 inhibition; AID 368; P30305; 65,000 compounds, 0.1% hits; inhibition, %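 (compounds tested at 10 µM final in the well)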; recombinant Cdc25B, OMFP fluorescence Ex485/Em525; in the data active means inhibition above about 50%
M1 antag conf: M1 muscarinic receptor (rat) antagonism, confirmed | shares compounds with M1 antagonist | CHO-M1 cells, Fluo-4 calcium, ACh EC80 antagonism; stronger effect = lower value | calcium response (max-min fluorescence) at 10 µM | 1,700 compounds, 43% hits;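 active means calcium response below the same-plate mean of wells given acetylcholine alone at its 80%-effect dose, minus 3 SD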
mGluR4 antag: selectivity test for M1 antagonists: human mGluR4 receptor. 1,700 compounds, 0.9% hits. CHO-mGluR4 calcium flux, Fluo-4 fluorescence, glutamate EC80; stronger effect = lower value. shares compounds with M1 antagonist. fluorescence response (max-min) at 10 µM;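 active means fluorescence response below the plate's average for near-maximal glutamate wells, less 3 SD of those wells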;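 further: raw unnormalized fluorescence span taken in the window right after glutamate addition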
Numbers stand for hits. Sampled rows, rich in hits. Any-hit rate of the full collection: about 6.8%.

For COc1ccccc1Nc1nc2ccccc2n1C the results were Her2 expr inh inactive, M1 ag inactive, DUSP1 inh inactive, M1 antagonist -4.4, HEK293 NFkB inh inactive, Cdc25B block inactive, M1 antag conf inactive and mGluR4 antag inactive.
`CCOC(=O)N1CCN(c2nc(-c3ccc(Cl)cc3)cs2)CC1` gave Her2 expr inh inactive, M1 ag inactive, DUSP1 inh inactive, M1 antagonist inactive, HEK293 NFkB inh inactive and Cdc25B block inactive.
For Cc1ccc(CNC(=O)CSc2ncccn2)cc1 the results were Her2 expr inh inactive, M1 ag inactive, DUSP1 inh inactive, M1 antagonist inactive, HEK293 NFkB inh inactive and Cdc25B block inactive.
COc1ccc2c(c1)c1nc(SCC(C)C)n(CCO)c(=O)c1n2C was read as Her2 expr inh inactive, M1 ag inactive, DUSP1 inh inactive, M1 antagonist inactive, HEK293 NFkB inh inactive and Cdc25B block inactive.
CCOC(=O)C1CCCN(C(=O)CSc2nccn2C)C1 (configuration not stated) was read as Her2 expr inh inactive, M1 ag inactive, DUSP1 inh inactive, M1 antagonist inactive, HEK293 NFkB inh inactive and Cdc25B block inactive.
Screening CCN(CCCNC(=O)C1CCN(S(=O)(=O)c2cccc3nonc23)CC1)Cc1ccccc1 returned Her2 expr inh inactive, M1 ag inactive, DUSP1 inh inactive, M1 antagonist -6.8, HEK293 NFkB inh inactive, Cdc25B block inactive, M1 antag conf 304 and mGluR4 antag inactive.
`CN(C)c1nc2ccc(OCCN3CCCCC3)cc2s1` gave Her2 expr inh inactive, M1 ag inactive, DUSP1 inh inactive, M1 antagonist -3, HEK293 NFkB inh inactive, Cdc25B block inactive, M1 antag conf 408 and mGluR4 antag inactive.
Screening CC(C)(C)n1nnnc1C(c1ccccc1)N1CCc2ccccc2C1 (configuration not stated) returned Her2 expr inh inactive, M1 ag inactive, DUSP1 inh inactive, M1 antagonist -12, HEK293 NFkB inh inactive, Cdc25B block inactive, M1 antag conf 368 and mGluR4 antag inactive.
`COC(=O)C1C(=O)c2c([nH]c(C(=O)OCCOC(C)C)c2C)CC1C` (configuration not stated) gave Her2 expr inh inactive, M1 ag inactive, DUSP1 inh inactive, M1 antagonist -2.9, HEK293 NFkB inh inactive, Cdc25B block inactive, M1 antag conf inactive and mGluR4 antag inactive.
CC1CCN(CCc2nc3cc(NS(=O)(=O)c4ccccc4)ccc3n2C)CC1 was read as Her2 expr inh inactive, M1 ag inactive, DUSP1 inh inactive, M1 antagonist -6, HEK293 NFkB inh inactive, Cdc25B block inactive, M1 antag conf 415 and mGluR4 antag inactive.
For S=c1[nH]nc(-c2ccc(Br)cc2)n1Cc1ccco1 the results were Her2 expr inh inactive, M1 ag inactive, DUSP1 inh inactive, M1 antagonist -10, HEK293 NFkB inh inactive, Cdc25B block inactive, M1 antag conf 326 and mGluR4 antag inactive.
For CCOC(=O)N1CCN(C(=O)c2ccc3nc(N4CCCCC4)sc3c2)CC1 the results were Her2 expr inh inactive, M1 ag inactive, DUSP1 inh inactive, M1 antagonist inactive, HEK293 NFkB inh inactive and Cdc25B block inactive.
For O=C(NCCCn1ccnc1)C1c2ccccc2Oc2ccccc21 the results were Her2 expr inh inactive, M1 ag inactive, DUSP1 inh inactive, M1 antagonist -6, HEK293 NFkB inh inactive, Cdc25B block inactive, M1 antag conf 309 and mGluR4 antag inactive.
Screening O=C(CN1CCOc2ccccc21)N1CCN(c2cccc(Cl)c2)CC1 returned Her2 expr inh inactive, M1 ag inactive, DUSP1 inh inactive, M1 antagonist inactive, HEK293 NFkB inh inactive and Cdc25B block inactive.
Cc1ccc(N=C2SCCCN2C(=O)c2ccco2)cc1Cl was read as Her2 expr inh inactive, M1 ag inactive, DUSP1 inh inactive, M1 antagonist -1.9, HEK293 NFkB inh inactive, Cdc25B block inactive, M1 antag conf 532 and mGluR4 antag inactive.
